Measured values published in ChEMBL document CHEMBL1138217, “Rapid discovery and structure-activity profiling of novel inhibitors of human immunodeficiency virus type 1 protease enabled by the copper(I)-catalyzed synthesis of 1,2,3-triazoles and their further functionalization” (J Med Chem, 2006).

Each molecule was assayed against Human immunodeficiency virus type 1 protease (Human immunodeficiency virus 1) (UniProt Q72874) (assay: Inhibition of HIV1 protease at 5 uM).
Procedure, shortened: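 Crude click-reaction DMSO mixtures (azide-alkyne, CuSO4 with copper turning, 1:1 tBuOH/H2O, 50 °C, 5 days) diluted to 5 µM in 0.1 M MES, 0.2 M NaCl, pH 5.25, 5% glycerol; HIV-1 protease 20 µg/mL plus fluorogenic substrate 50 µM added; fluorescence read directly in microplate; percent inhibition; TL-3 100 nM positive control.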
Work on `O=C(N[C@@H](Cc1ccccc1)[C@H](Cc1ccccc1)n1cc(CN2CCCC(c3ccccc3)C2)nn1)OC1CCCC1` (stereo not given in full) yielded an inhibition of 28%. With `O=C(N[C@@H](Cc1ccccc1)[C@H](Cc1ccccc1)n1cc(CN2CCN(c3ccccc3Cl)CC2)nn1)OC1CCCC1` the inhibition was 76%. `O=C(N[C@@H](Cc1ccccc1)[C@H](Cc1ccccc1)n1cc(CN2CCC(O)(c3cccc(C(F)(F)F)c3)CC2)nn1)OC1CCCC1` was tested, and the inhibition was 34%. Work on `O=C(N[C@@H](Cc1ccccc1)[C@H](Cc1ccccc1)n1cc(CN2CCN(c3cccc(O)c3)CC2)nn1)OC1CCCC1` yielded an inhibition of 85%. Work on `O=C(N[C@@H](Cc1ccccc1)[C@H](Cc1ccccc1)n1cc(CN2CCN(c3ccc(F)cc3F)CC2)nn1)OC1CCCC1` yielded an inhibition of 81%. Work on `Cc1ccc(Cl)cc1N1CCN(Cc2cn([C@@H](Cc3ccccc3)[C@H](Cc3ccccc3)NC(=O)OC3CCCCC3)nn2)CC1` yielded an inhibition of 66%. Molecule `Cc1ccc(Cl)cc1N1CCN(Cc2cn([C@@H](Cc3ccccc3)[C@H](Cc3ccccc3)NC(=O)OCC(C)C)nn2)CC1` has an inhibition of 73%. `Cc1ccc(Cl)cc1N1CCN(Cc2cn([C@@H](Cc3ccccc3)[C@H](Cc3ccccc3)NC(=O)C3CCCC3)nn2)CC1` was tested, and the inhibition was 28%. With `O=C(N[C@@H](Cc1ccccc1)[C@H](Cc1ccccc1)n1cc(CN2CCN(c3cccc(C(F)(F)F)c3)CC2)nn1)OC1CCCC1` (stereo in doubt; (S,S)-11s) the inhibition was 86%. `O=C(N[C@@H](Cc1ccccc1)[C@H](Cc1ccccc1)n1cc(CN2CC=C(c3ccc(Cl)cc3)CC2)nn1)OC1CCCC1` showed an inhibition of 58%. With `O=C(N[C@@H](Cc1ccccc1)[C@H](Cc1ccccc1)n1cc(CN2CCN(c3ccc(Cl)c(Cl)c3)CC2)nn1)OC1CCCC1` the inhibition was 86%. `O=C(N[C@@H](Cc1ccccc1)[C@H](Cc1ccccc1)n1cc(CN2CCN(Cc3ccc4c(c3)OCO4)CC2)nn1)OC1CCCC1` gave an inhibition of 29%. `O=C(N[C@@H](Cc1ccccc1)[C@H](Cc1ccccc1)n1cc(CN2CCC(c3ccccc3)CC2)nn1)OC1CCCC1` gave an inhibition of 67%. With `Cc1ccc(Cl)cc1N1CCN(Cc2cn([C@@H](Cc3ccccc3)[C@H](Cc3ccccc3)NC(=O)OCC3CCCO3)nn2)CC1` (stereo not given in full) the inhibition was 41%. Molecule `O=C(N[C@@H](Cc1ccccc1)[C@H](Cc1ccccc1)n1cc(CN2CCC(Cc3ccccc3)CC2)nn1)OC1CCCC1` has an inhibition of 70%. `O=C(N[C@@H](Cc1ccccc1)[C@H](Cc1ccccc1)n1cc(CN2CCN(c3cccc(C(F)(F)F)c3)CC2)nn1)OC1CCCC1` (stereo in doubt; (S,S)-7d) showed an inhibition of 87%. `CCN1CCN(Cc2cn([C@@H](Cc3ccccc3)[C@H](Cc3ccccc3)NC(=O)OC3CCCC3)nn2)CC1` was tested, and the inhibition was 26%. With `Cc1ccc(Cl)cc1N1CCN(Cc2cn([C@@H](Cc3ccccc3)[C@H](Cc3ccccc3)NC(=O)Oc3ccccc3)nn2)CC1` the inhibition was 31%. Work on `Cc1ccc(Cl)cc1N1CCN(Cc2cn([C@@H](Cc3ccccc3)[C@H](Cc3ccccc3)NC(=O)C3CCCCC3)nn2)CC1` yielded an inhibition of 17%. Molecule `O=C(N[C@@H](Cc1ccccc1)[C@H](Cc1ccccc1)n1cc(CN2CCN(c3ccc(C(F)(F)F)cc3)CC2)nn1)OC1CCCC1` has an inhibition of 48%. In the case of `O=C(N[C@@H](Cc1ccccc1)[C@H](Cc1ccccc1)n1cc(CN2CCN(c3ccccc3)CC2)nn1)OC1CCCC1`, the inhibition is reported as 82%. Work on `Cc1ccc(Cl)cc1N1CCN(Cc2cn([C@@H](Cc3ccccc3)[C@H](Cc3ccccc3)NC(=O)OCC3CCCC3)nn2)CC1` yielded an inhibition of 76%. `O=C(N[C@@H](Cc1ccccc1)[C@H](Cc1ccccc1)n1cc(CN2CCN(c3cc(Cl)cc(Cl)c3)CC2)nn1)OC1CCCC1` was tested, and the inhibition was 89%. `O=C(N[C@@H](Cc1ccccc1)[C@H](Cc1ccccc1)n1cc(CN2CCC(n3c(=O)[nH]c4ccccc43)CC2)nn1)OC1CCCC1` was tested, and the inhibition was 23%. For `Cc1ccc(Cl)cc1N1CCN(Cc2cn([C@@H](Cc3ccccc3)[C@H](Cc3ccccc3)NC(=O)NC(C)C)nn2)CC1`, the inhibition was 19%. With `O=C(N[C@@H](Cc1ccccc1)[C@H](Cc1ccccc1)n1cc(CN2CCC(O)(c3ccc(Cl)c(C(F)(F)F)c3)CC2)nn1)OC1CCCC1` the inhibition was 48%. `COc1ccccc1N1CCN(Cc2cn([C@@H](Cc3ccccc3)[C@H](Cc3ccccc3)NC(=O)OC3CCCC3)nn2)CC1` gave an inhibition of 38%. For `O=C(N[C@@H](Cc1ccccc1)[C@H](Cc1ccccc1)n1cc(CN2CCC(O)(c3ccccc3)CC2)nn1)OC1CCCC1`, the inhibition was 20%. `O=C(N[C@@H](Cc1ccccc1)[C@H](Cc1ccccc1)n1cc(CN2CCN(c3cccc(Cl)c3)CC2)nn1)OC1CCCC1` gave an inhibition of 93%. Molecule `O=C(N[C@@H](Cc1ccccc1)[C@H](Cc1ccccc1)n1cc(CN2CCC3(CC2)C(=O)NCN3c2ccccc2)nn1)OC1CCCC1` has an inhibition of 17%. With `O=C(N[C@@H](Cc1ccccc1)[C@H](Cc1ccccc1)n1cc(CN2CCN(C(=O)OCc3ccccc3)CC2)nn1)OC1CCCC1` the inhibition was 35%. Work on `O=C(N[C@@H](Cc1ccccc1)[C@H](Cc1ccccc1)n1cc(CN2CCN(c3ncccn3)CC2)nn1)OC1CCCC1` yielded an inhibition of 25%. For `O=C(N[C@@H](Cc1ccccc1)[C@H](Cc1ccccc1)n1cc(CN2CCN(C3CCCCC3)CC2)nn1)OC1CCCC1`, the inhibition was 22%. With `CCOC(=O)N[C@@H](Cc1ccccc1)[C@H](Cc1ccccc1)n1cc(CN2CCN(c3cc(Cl)ccc3C)CC2)nn1` the inhibition was 41%. `O=C(N[C@@H](Cc1ccccc1)[C@H](Cc1ccccc1)n1cc(CN2CCN(c3ccc(Cl)cc3)CC2)nn1)OC1CCCC1` gave an inhibition of 77%. `Cc1ccc(Cl)cc1N1CCN(Cc2cn([C@@H](Cc3ccccc3)[C@H](Cc3ccccc3)NC(=O)O[C@H]3CCOC3)nn2)CC1` was tested, and the inhibition was 85%. For `CC(C)(C)OC(=O)N1CCN(Cc2cn([C@@H](Cc3ccccc3)[C@H](Cc3ccccc3)NC(=O)OC3CCCC3)nn2)CC1`, the inhibition was 51%. Work on `O=C(N[C@@H](Cc1ccccc1)[C@H](Cc1ccccc1)n1cc(CN2CCN(c3ccccn3)CC2)nn1)OC1CCCC1` yielded an inhibition of 36%. With `O=C(N[C@@H](Cc1ccccc1)[C@H](Cc1ccccc1)n1cc(CN2CCN(c3cnccn3)CC2)nn1)OC1CCCC1` the inhibition was 14%. With `Cc1cccc(N2CCN(Cc3cn([C@@H](Cc4ccccc4)[C@H](Cc4ccccc4)NC(=O)OC4CCCC4)nn3)CC2C)c1` (stereo not given in full) the inhibition was 55%. `Cc1ccc(Cl)cc1N1CCN(Cc2cn([C@@H](Cc3ccccc3)[C@H](Cc3ccccc3)NC(=O)OCC3CC3)nn2)CC1` was tested, and the inhibition was 69%. With `Cc1ccc(Cl)cc1N1CCN(Cc2cn([C@@H](Cc3ccccc3)[C@H](Cc3ccccc3)NC(=O)OCc3ccccc3)nn2)CC1` the inhibition was 29%. `COC(=O)N[C@@H](Cc1ccccc1)[C@H](Cc1ccccc1)n1cc(CN2CCN(c3cc(Cl)ccc3C)CC2)nn1` gave an inhibition of 25%. Work on `O=C(N[C@@H](Cc1ccccc1)[C@H](Cc1ccccc1)n1cc(CN2CCN(c3ccc(F)cc3)CC2)nn1)OC1CCCC1` yielded an inhibition of 64%. Molecule `Cc1ccc(Cl)cc1N1CCN(Cc2cn([C@@H](Cc3ccccc3)[C@H](Cc3ccccc3)NC(=O)OCC3CCC3)nn2)CC1` has an inhibition of 75%. With `Cc1ccc(Cl)cc1N1CCN(Cc2cn([C@@H](Cc3ccccc3)[C@H](Cc3ccccc3)NC(=O)OC3CCCCCC3)nn2)CC1` the inhibition was 63%. In the case of `Cc1ccc(Cl)cc1N1CCN(Cc2cn([C@@H](Cc3ccccc3)[C@H](Cc3ccccc3)NC(=O)OC3CCC3)nn2)CC1`, the inhibition is reported as 75%. `Cc1c(Cl)cccc1N1CCN(Cc2cn([C@@H](Cc3ccccc3)[C@H](Cc3ccccc3)NC(=O)OC3CCCC3)nn2)CC1` gave an inhibition of 86%. In the case of `Cc1ccc(Cl)cc1N1CCN(Cc2cn([C@@H](Cc3ccccc3)[C@H](Cc3ccccc3)NC(=O)c3ccco3)nn2)CC1`, the inhibition is reported as 25%. `Cc1ccccc1N1CCN(Cc2cn([C@@H](Cc3ccccc3)[C@H](Cc3ccccc3)NC(=O)OC3CCCC3)nn2)CC1` gave an inhibition of 80%.
